Source: PubChem BioAssay (several laboratories)
A selection: hits, their analogues and other compounds. The true share with any hit is near 1.6%.
MT1-MMP act inh: blocks activation of human MT1-MMP | P50281 | HT1080 RFP-PRO-GFP cells, GFP/RFP ratio fluorescence, overnight; percent of plate control window, DMSO zero | GFP/RFP ratio change, % at 20 µM | 360,000 tested, 0.061% active | AID 651647;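 active = GFP/RFP ratio change of at least 30% with cell ATP level not reduced by more than half and red fluorescence within 50% of control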
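Assay system: HT1080 cells carrying an RFP-PRO-GFP reporter | Dosing: Single dose of 20 µM compound, 1% DMSO final | Incubation: Cells overnight before dosing, compound overnight, 37 °C, 5% CO2 | Evaluation: GFP/RFP fluorescence ratio | Control set: DMSO and RFP-L50D-GFP cell wells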
SKN-1 block: C. elegans SKN-1 inhibition; 360,000 tested, 0.49% active; C. elegans VP596 Pgst-4::GFP/RFP ratio, acrylamide-induced, 24 h; AID 624304; inhibition, % at 21.8 µM;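 active = interference check ratio from 0.5 to 1.5 plus GFP to RFP signal ratio inhibition reaching or exceeding a fixed threshold, cut at about 30% in these data, passing the limit was not always enough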
Arrestin-AP2 inh: human beta-arrestin and AP2 interaction inhibition; FITC-arrestin peptide / GST-AP2 beads, flow cytometry; AP2 beta2 appendage carries R879A mutation; inhibition, % at 10 µM; 340,000 tested, 0.31% active;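 active = inhibition above a set limit, near 3 SD of compounds lacking own fluorescence, cut at about 54% in these data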;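 note: plate controls were DMSO wells for no effect and 5 µM unlabelled arrestin peptide for full effect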
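Material – GST-tagged AP2 beta2-adaptin appendage (R879A) on 4 µm glutathione beads · Probe or stimulus – fluorescein-tagged arrestin peptide at 50 nM final · Timing – 12 min plus 1 h, RT · Detection – bead flow cytometry, FITC channel · Read-out basis – inhibition as reduced fluorescein signal on beads, percent · Medium – PBS plus Tween 20 (0.05%) and BSA (0.1%)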
Rin1 Abl inh: human Rin1-Abl interaction inhibition; TR-FRET Rin1/Abl binding, biochemical; inhibition, % at 7.35 µM; 360,000 tested, 0.4% active; in the data active = inhibition above about 5%, passing the limit was not always enough
TbMetRS inhib: Trypanosoma brucei MetRS inhibition; purified T. brucei MetRS, ATP depletion, Kinase-Glo luminescence; inhibition, % at 11.9 µM; 360,000 tested, 0.4% active; AID 624268;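 active = inhibition above a per-plate cutoff of the control wells' mean inhibition plus 3 SD, cut at about 5.5% in these data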;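 note: 0% = DMSO wells median and 100% = median of wells with control inhibitor compound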
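Material: T. brucei methionyl-tRNA synthetase, purified; reagent: substrates ATP, L-methionine and bulk Escherichia coli tRNA; dosing: 11.9 µM single point; timing: 15 min plus 2 h at 25 °C; detection: luminescence of leftover ATP; evaluation: % inhibition; control set: DMSO-only wells as low control; replicates: singlicate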
Tb MetRS conf: Trypanosoma brucei MetRS inhibition confirmed; T. brucei MetRS enzyme, luminescence (ATP depletion); inhibition, % at 11.9 µM; 1,400 tested, 93% active; shares compounds with TbMetRS inhib; AID 624412; in the data active = inhibition above about 7%
Jurkat cytotox: Jurkat T cell cytotoxicity for MetRS hits; shares compounds with TbMetRS inhib; Jurkat cells viability, ATP luminescence; inhibition, % at 8.3 µM; 1,400 tested, 12% active; AID 624413; in the data active = inhibition above about 15%;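 note: 0% = vehicle and 100% = reference inhibitor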
Tb MetRS inh FP: T. brucei MetRS inhibition, orthogonal assay; purified T. brucei MetRS, fluorescence polarization; shares compounds with TbMetRS inhib; inhibition, % at 11.9 µM; AID 651607; 1,400 tested, 44% active; in the data active = inhibition above about 17%;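 note: 0% = vehicle wells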
Starred values were filed as active, the others as inactive; x = no result shown; ! = a repeat was not active.

SMILES	MT1-MMP act inh	SKN-1 block	Arrestin-AP2 inh	Rin1 Abl inh	TbMetRS inhib	Tb MetRS conf	Jurkat cytotox	Tb MetRS inh FP
CC(/C=N/n1c(-c2ccccn2)n[nH]c1=S)=C\c1ccccc1	2	18	-25	1	0	x	x	x
Cc1c(NS(=O)(=O)c2cc(C(=O)NCc3cccc(Cl)c3)ccc2Cl)c(=O)n(-c2ccccc2)n1C	2	-8	1	-2	11*	34*	0	24*
CC(C)CC1(C)NC(=O)N(CC(=O)Nc2ccccc2Br)C1=O (stereo not given)	2	9	34	1	0	x	x	x
CSc1ccc(CN2CCC2(C)C(=O)NCc2cccc(C(F)(F)F)c2)cc1 (stereo not given)	7	10	x	1	0	x	x	x
O=C1CCC[C@@H]2C[C@@]3(C[C@@H]4CCN1[C@H]24)Nc1cc(Cl)c(Cl)cc1NC3=NCc1ccccc1	-1	5	8	2	1	x	x	x
C=CCOc1c(Br)cc(C2NC(=O)NC(C)=C2C(C)=O)cc1OCC (stereo not given)	-5	-4	8	1	7.0*	15*	-7	7
O=C(NCc1cccc(C(F)(F)F)c1)c1c[nH]c(=O)s1	-2	9	x	1	1	x	x	x
CC(O)CN1C(=O)C(CC(=O)Nc2ccc(Cl)cc2)SC1=Nc1ccccc1 (stereo not given)	-5	15	2	-4	27*	53*	2	22*
Cc1cc(/C=C(/C#N)c2nc3ccccc3[nH]2)c(C)n1-c1cc(C(=O)O)cc(C(=O)O)c1	-37	10	34	1	5.8*	37*	-3	12
Cn1c(SCC(=O)Nc2ccc3cn[nH]c3c2)nnc1-c1cnccn1	2	11	-8	1	7.8*	14*	-4	9
COc1cc2c(cc1NC(=O)CCCN1C(=O)CCC1=O)oc1ccccc12	8	7	8	2	-1	x	x	x
CC(CNC(=O)CN1C(=O)CCSc2ccccc21)c1ccccc1 (stereo not given)	0	3	-1	-3	-1	x	x	x
NC(=NCCCCCCN=C(N)/N=C(\N)Nc1ccc(Cl)cc1)/N=C(\N)Nc1ccc(Cl)cc1	-11	26	-6	-4	45*!	53*	31*	51*
CCCC(=O)NCCc1cc2cc(C)c(C)cc2[nH]c1=O	6	2	24	2	-1	x	x	x
Cc1cccc(NC(=O)C2CC(=O)OC23CCCCC3)c1 (stereo not given)	-10	-4	5	-3	0	x	x	x
CCOC(=O)[C@H]1[C@H]2COc3ccc(Br)cc3[C@H]2N2C(=O)CN(Cc3ccc(C)cc3)C(=O)[C@@]12C	-24	-9	4	-3	0	x	x	x
O=S1(=O)CC(N2CCCC2)CN1Cc1cn(Cc2ccc(F)cc2)nn1 (stereo not given)	3	4	x	x	-1	x	x	x
C[C@H](CO)N1C[C@H](C)[C@@H](CN(C)S(=O)(=O)c2cccs2)Oc2c(NC(=O)Nc3ccccc3)cccc2C1=O	-5	14	-2	2	20*	53*	-4	25*
CC1=NN(c2ccc(Cl)cc2)C(=O)C1C(c1cccc(O)c1)c1c(C)[nH]n(-c2ccc(Cl)cc2)c1=O (stereo not given)	14	3	1	-1	0	x	x	x
C/C(CC(=O)Nc1ccc(Cl)c(C(F)(F)F)c1)=N\NC(=O)c1ccccc1O	-2	1	13	0	16*	93*	28*	91*
O=C1O[C@@H](c2ccccc2)C[C@@H](O)C(=O)CCCc2ccccc21	4	-3	x	x	0	x	x	x
Cc1ccc(OCc2nnc(SCc3nc4ccccc4[nH]3)n2Cc2ccco2)cc1	-11	6	-8	-1	35*	62*	14	34*
O=C(NCc1ccccc1)C1=C[C@@H](c2ccc(Br)cc2)C[C@@H](OCc2ccc(CO)cc2)O1	1	12	-1	2	0	x	x	x
CC(C)OCCCNc1ncnc2c1[nH]c1ccccc12	3	12	6	-2	74*	87*	38*	64*
Cc1ccc(C(CNC(=O)Nc2ccc(Cl)cc2)N2CCN(C)CC2)cc1 (stereo not given)	-5	5	12	3	8.1*	30*	10	10
SMILES	MT1-MMP act inh	SKN-1 block	Arrestin-AP2 inh	Rin1 Abl inh	TbMetRS inhib	Tb MetRS conf	Jurkat cytotox	Tb MetRS inh FP
COc1ccc(-c2cc(=O)n(CCC#N)[nH]2)cc1	7	6	6	5	16*	2	2	4
C#CCNC(=O)C1=C[C@H](c2coc3ccccc3c2=O)C[C@H](OCCCCO)O1	-3	12	-11	2	0	x	x	x
CCc1nc2ccc(C(=O)N3CCCC(C(N)=O)C3)cn2c1N(CCC(C)C)CCN(C)C (stereo not given)	-1	12	x	4	0	x	x	x
O=C(Cc1ccc(Cl)cc1)Nc1ccc(NC(=O)c2ccccc2)cc1	1	2	-1	0	-1	x	x	x
C#Cc1ccc([C@@H]2C=C(C(=O)NCc3nc4ccccc4[nH]3)O[C@H](OCC)[C@H]2CCCO)cc1	-5	13	1	3	28*	51*	6	33*
COc1ccccc1-c1cnc(C(O)c2cc(Cl)cc(Cl)c2)[nH]1 (stereo not given)	11	6	x	2	67*	88*	3	69*
O=C(Cc1ccc(Nc2nc3ccc(Br)cc3[nH]2)cc1)NCCc1cccs1	7	0	15	2	84*	100*	11	104*
O=C(NNc1c2ccccc2nc2ccccc12)c1ccc(O)cc1O	27	20	0	-6	1	x	x	x
Brc1ccc(CN2CCN(Cc3c[nH]c4ccccc34)CC2)cc1	-1	15	10	2	11*	42*	13	17*
Cc1ccc(NCc2ccc(O)c3ncccc23)cc1	-23	2	10	2	0	x	x	x
COC(=O)C1=C(N)Oc2cc(C)n(Cc3ccco3)c(=O)c2C1c1cccc(Cl)c1 (stereo not given)	-2	14	-13	3	52*	6	4	2
Cc1ccccc1CN1C(=O)CSCC1(C)C(=O)NC(C)C (stereo not given)	6	-7	x	x	-1	x	x	x
COc1cccc(-c2oc3c(c2C#CC2(N)CCCCC2)C(O)CCC3)c1 (stereo not given)	-5	0	x	x	0	x	x	x
